Assay results of several laboratories.
Compare with care: the assays were run in different laboratories.
Target: Tyrosine-protein kinase receptor TYRO3 (TYRO3, Homo sapiens, UniProt Q06418)
One construct used (Q06418 41-890): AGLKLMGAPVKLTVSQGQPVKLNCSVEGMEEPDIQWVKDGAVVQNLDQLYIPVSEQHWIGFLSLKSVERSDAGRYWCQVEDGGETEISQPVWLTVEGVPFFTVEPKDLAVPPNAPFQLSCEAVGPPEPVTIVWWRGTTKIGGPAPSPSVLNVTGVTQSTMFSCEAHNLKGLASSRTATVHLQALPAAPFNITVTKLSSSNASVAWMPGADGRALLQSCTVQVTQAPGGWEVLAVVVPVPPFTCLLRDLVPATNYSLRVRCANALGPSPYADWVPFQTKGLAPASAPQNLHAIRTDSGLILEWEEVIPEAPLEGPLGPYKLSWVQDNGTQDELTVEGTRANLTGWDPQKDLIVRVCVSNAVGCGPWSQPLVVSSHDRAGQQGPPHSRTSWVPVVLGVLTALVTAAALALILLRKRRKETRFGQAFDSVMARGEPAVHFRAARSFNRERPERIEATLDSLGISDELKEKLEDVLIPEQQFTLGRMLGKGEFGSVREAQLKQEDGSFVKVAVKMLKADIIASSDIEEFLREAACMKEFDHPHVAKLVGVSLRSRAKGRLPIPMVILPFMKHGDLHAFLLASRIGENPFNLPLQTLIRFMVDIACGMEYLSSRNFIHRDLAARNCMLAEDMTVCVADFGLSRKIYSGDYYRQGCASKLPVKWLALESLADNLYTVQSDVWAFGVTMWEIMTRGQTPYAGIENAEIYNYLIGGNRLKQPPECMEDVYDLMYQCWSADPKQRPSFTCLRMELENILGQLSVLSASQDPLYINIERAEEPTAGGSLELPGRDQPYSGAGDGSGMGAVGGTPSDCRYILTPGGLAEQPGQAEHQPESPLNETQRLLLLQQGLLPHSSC

Compound	read-out	technique	tested at	remaining binding [%]
C[C@H]1CCN(c2nccc(-c3cnn4ncccc34)n2)C1	binding	–	1 µM	100
Cc1cnc(Nc2ccc(C(=O)N3CCC(N4CCCC4)CC3)cc2)nc1-c1cc2ccccc2s1	binding	competition with immobilised ligand	1 µM	58
O=C(NCC1CCOCC1)c1n[nH]cc1NC(=O)c1c(F)cccc1F	binding	competition with immobilised ligand	1 µM	99
COc1ncc2cc3ccccc3nc2c1C#N	cell-free assay	competition with immobilised ligand	5 µM	96
Cc1c(NC(=O)c2cc(C(N)=O)nc3cc(F)ccc23)c(C(F)(F)F)nn1Cc1ccc(C#N)cc1	cell-free assay	competition with immobilised ligand	1 µM	81
O=C(NCCCN1CCOCC1)c1ccc(Nc2ncc(Cl)c(-c3ccc(Cl)s3)n2)cc1	binding	competition with immobilised ligand	1 µM	94
Nc1c(C(=O)NCc2ccc(C(=O)NCCCC3CCCCC3)cc2)cnn1-c1ccccc1	cell-free assay	competition with immobilised ligand	0.1 µM	100
CN(C)c1nccc(-c2cnn3ncccc23)n1	binding	–	1 µM	75
C[C@H](c1ccc(F)cc1)N(Cc1cccc(C(=O)O)c1)C(=O)c1cnc2ccccc2c1	cell-free assay	competition with immobilised ligand	1 µM	100
CN(c1nccc(-c2cnn3ncccc23)n1)C1CC1	binding	–	1 µM	83
CS(=O)(=O)NCC[C@H](NC(=O)c1cncc2c1cnn2-c1ccc(F)cc1)c1ccnc(S(C)(=O)=O)c1	cell-free assay	competition with immobilised ligand	1 µM	94
N[C@H]1CCN(c2nccc(-c3cnn4ncccc34)n2)C1	binding	–	1 µM	88
c1cncc(-c2cccc(Nc3nccc(NC4CCCCC4)n3)c2)c1	binding	competition with immobilised ligand	10 µM	9.3
COc1cnc(Nc2cccc(S(N)(=O)=O)c2)nc1N1CCN(c2ccccc2)C(=O)C1	binding	competition with immobilised ligand	1 µM	100
C[C@@H](c1cccc(C#N)c1)n1cc(Cl)cc(C(N)=O)c1=N	cell-free assay	competition with immobilised ligand	1 µM	68
CCN1CCN(Cc2ccc(C(=O)Nc3ccc(C)c(Oc4ccc5c(c4)CC(=O)N5)c3)cc2C(F)(F)F)CC1	binding	competition with immobilised ligand	1 µM	100
CCC(=N\O)/C(C)=C/c1ccc(F)cc1	cell-free assay	competition with immobilised ligand	1 µM	100
F[C@@H]1CCN(c2nccc(-c3cnn4ncccc34)n2)C1	binding	–	1 µM	89
COc1ccc2c(c1)O[C@@H](c1ccc(OC)c(OC)c1)C[C@H]2NC(=O)C1(c2ccc3c(c2)OC(F)(F)O3)CC1	cell-free assay	competition with immobilised ligand	1 µM	97
CN(C)c1nccc(-c2cnc3ncccn23)n1	binding	–	1 µM	100
O=C(c1ccc(Nc2ncc(Cl)c(-c3ccc(Cl)s3)n2)cc1)N1CCC(N2CCCC2)CC1	binding	competition with immobilised ligand	1 µM	57
COc1cnc(Nc2cccc(S(N)(=O)=O)c2)nc1N1CCN(c2ccccc2)CC1	binding	competition with immobilised ligand	1 µM	72
